# Screening data from PubChem BioAssay.
# Statin myotox sup = suppression of simvastatin myotoxicity; rescue of ATP level, % at 7.49 µM; C2C12 myotubes + simvastatin, ATP luminescence, 48 h; scaled: DMSO 0, geranylgeraniol control 100; 330,000 tested, 0.78% active;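 active = mean ATP rescue above about 67%, or every replicate alone reaching that limit, limit read from the data, passing the limit was not always enough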;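 note: myotubes were challenged with 10 µM simvastatin during compound exposure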
# E-selectin induc = E-selectin induction on HUVECs | P16581 | AID 686992 | 260,000 tested, 0.37% active | activation, % at 7.58 µM | HUVEC E-selectin immunofluorescence imaging; normalized: neutral wells 0, TNF-alpha wells 100;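 active = mean E-selectin-positive cell signal at least 10% of the positive control, reached in at least 60% of replicates, without over 20% cell loss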
# Target sequence (P16581 whole entry, looked up): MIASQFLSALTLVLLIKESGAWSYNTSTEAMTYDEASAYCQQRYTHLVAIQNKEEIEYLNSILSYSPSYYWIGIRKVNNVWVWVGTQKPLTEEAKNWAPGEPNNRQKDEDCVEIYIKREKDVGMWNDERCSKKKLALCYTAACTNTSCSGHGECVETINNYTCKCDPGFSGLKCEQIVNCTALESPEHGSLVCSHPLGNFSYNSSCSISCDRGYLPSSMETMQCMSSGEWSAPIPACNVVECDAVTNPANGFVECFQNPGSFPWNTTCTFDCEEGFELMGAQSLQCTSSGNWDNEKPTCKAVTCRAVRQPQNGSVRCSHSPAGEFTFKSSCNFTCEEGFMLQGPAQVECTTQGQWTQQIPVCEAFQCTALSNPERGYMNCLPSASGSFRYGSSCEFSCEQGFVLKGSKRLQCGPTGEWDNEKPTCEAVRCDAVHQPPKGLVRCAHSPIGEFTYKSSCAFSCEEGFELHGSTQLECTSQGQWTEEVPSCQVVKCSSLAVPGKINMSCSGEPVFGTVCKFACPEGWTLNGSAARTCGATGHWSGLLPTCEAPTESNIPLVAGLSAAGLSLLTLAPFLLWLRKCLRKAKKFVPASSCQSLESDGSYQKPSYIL
#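 Read-out basis: % PE-positive cells; Test system: HUVEC primary endothelial cells; Technique: immunofluorescence imaging; Dosing: single-point compound dose.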
# FN deposit inh = fibronectin deposition inhibition; AH1F fibroblasts, Alexa488-fibronectin deposition fluorescence, overnight; inhibition, % at 12.6 µM; 350,000 tested, 0.086% active; AID 743247;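 active = mean inhibition across replicates of 30% or more, regardless of how many single replicates reach that level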
#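 Material: AH1F fibroblast monolayer depositing Alexa488-labelled fibronectin into matrix | Input: 10000 AH1F cells/well | Medium: DMEM plus 2% serum, read in PBS | Reagent: Alexa488-fibronectin, 24 nM final in well | Compound dosing: One dose per compound, pinned | Schedule: 1 h adhesion, overnight exposure | Measured by: Fluorescence at 485 nm excitation, 525 nm emission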
# FGF22 binding = FGF22 (human) thermal shift binding; recombinant FGF22 thermal shift, SYPRO orange fluorescence; percent of sucrose octasulfate shift, DMSO zero; 340,000 tested, 1.5% active; Q9HCT0; activity (Tm shift, normalised), % at 9.99 µM;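 active = mean Tm shift, scaled 0 neutral to 100 positive control, at about 1.3% or above, every replicate too, limit read from the data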
# rRNA inh HTS = inhibitors of bacterial rRNA selective over humanized ribosomes; E. coli WT GFP vs humanized-ribosome RFP mutants, fluorescence, 24 h; hits give low values; DMSO median 0, no signal -100; 350,000 tested, 1.6% active; GFP signal change (wild-type ribosome), % (concentration not given with the values);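 active = significant combined selectivity score with lowered wild-type GFP, culture density cut under 30%, mutant RFP and density less affected; inactive = any of these conditions unmet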
# SIRT5 block = blocks human SIRT5 desuccinylation of peptide; AID 652115; Q9NXA8; 330,000 tested, 1.1% active; inhibition, % at 15 µM; Purified SirT5, succinyl-peptide AMC, trypsin-coupled fluorescence; in the data active = inhibition above about 15%
# Hits are given with their value; i = inactive; nt = not tested or not shown; ! = not confirmed by another sample. The list is not random: actives were taken first. Their share in the collection is about 4%.
SMILES,Statin myotox sup,E-selectin induc,FN deposit inh,FGF22 binding,rRNA inh HTS,SIRT5 block
CC(C)CC(NC(N)=O)C(=O)OCC(=O)Nc1ccc(SC(F)F)cc1 (configuration not stated),nt,nt,nt,i,i,i
C[C@H]1CN([C@@H](C)CO)C(=O)c2cc(N(C)C)ccc2O[C@@H]1CN(C)C(=O)Nc1ccccc1,nt,nt,nt,nt,i,nt
CC(=O)c1ccc(NC(=O)CSc2nnc(Cn3cnc4ccccc43)o2)cc1,i,i,i,43.4,i,i
COc1ccc(S(=O)(=O)NC(CC(=O)NCc2ccc3c(c2)OCO3)c2ccco2)cc1 (configuration not stated),117,nt,nt,nt,nt,nt
CC[n+]1oc(-c2ccccc2)cc1C,i,i,i,43.3,i,i
CO[C@@H]1CN(C)C(=O)c2cc(NC(C)=O)ccc2OC[C@@H](C)N(S(=O)(=O)c2cn(C)cn2)C[C@H]1C,i,i,i,i,i,i
CCN1[C@@H]2c3ccc(-c4cncnc4)c(=O)n3C[C@@H]2[C@@H](CO)[C@@H]1C(=O)OC,i,i,nt,i,i,i
O=C(c1ccc(F)cc1)N1CCCCN2[C@H](CO)[C@H](c3ccc(C#CC4(O)CCCC4)cc3)[C@H]2C1,nt,i,nt,i,i,i
C[C@@H]1CN([C@H](C)CO)C(=O)c2cc(C#C[C@@H](C)O)cnc2O[C@H]1CN(C)C(=O)CC1CC1,i,i,i,i,i,i
O=C(NC(=S)Nc1ccccn1)c1cncc(Br)c1,nt,26.0,i,i,i,i
Nc1nsc2ccccc12,120,nt,nt,i,i,i
COc1cccc(NC(=O)N(C)C[C@H]2Oc3cc(-c4ccccc4F)ccc3S(=O)(=O)N([C@@H](C)CO)C[C@@H]2C)c1,i,i,i,i,i,i
CCNC(=S)NNC(=O)c1cccn(Cc2ccc(Cl)cc2Cl)c1=O,82,nt,i,nt,i,i
COc1cccc(NC(=O)CN(C)C(=O)CCCc2c[nH]c3ccccc23)c1,i,i,i,i,i,i
Nc1c(-c2ccccc2)c(CSc2nc3ccccc3[nH]2)nn1-c1ccc(Cl)cc1,nt,i,i,i,-19.2,i
O=C(OCc1ccccc1Cl)c1ccccc1C(=O)c1ccccc1,i,nt,i,nt,nt,nt
Cc1cc(C)cc(NC(=S)NCCSc2ccc(Cl)cc2)c1,nt,nt,i,44,i,i
Cc1ccc2nc(CSc3nnc4ccccn34)cc(=O)n2c1,nt,i,i,43,i,i
CN(CCOc1ccccc1Cl)Cc1ccccc1,i,nt,i,i,i,i
CCn1cc([N+](=O)[O-])c(C(=O)Nc2ccn(C34CC5CC(CC(C5)C3)C4)n2)n1,nt,nt,i,nt,nt,nt
CCCCNC(=O)c1ccc2nc(-c3ccco3)c(-c3ccco3)nc2c1,i,i,i,i,i,nt
O=C(N/N=C/c1ccc(OCc2cnc(Cl)s2)cc1)c1ccncc1,nt,nt,i,43,i,i
CC(=O)Nc1ccc2c(c1)C(=O)N(C)[C@H]1CC[C@H](CC(=O)N3CCc4ccccc4C3)O[C@@H]1CO2,i,i,i,i,i,nt
COc1ccc(S(=O)(=O)Nc2ccccc2C(=O)NC(C)(C)C)cc1OC,123,nt,i,nt,nt,nt
CCN1CCN(CC(O)COC(c2ccccc2)c2ccccc2)CC1 (configuration not stated),i,nt,i,44,i,i
CC(Nc1ncnc2ccccc12)c1ccccc1 (configuration not stated),i,i,i,i,-30,i
COc1ccc(N2CCN(C(=O)c3oc4ccccc4c3C)CC2)cc1,nt,nt,nt,i,-38,i
O=Cc1c(-c2ccc(Cl)cc2)oc2ccc(O)cc12,i,nt,i,i,-30,i
CCOc1nc(N2CCOCC2)nc(C)c1[N+](=O)[O-],i,nt,i,44,i,i
Nc1nc2c(s1)CCCCCCCCCC2,nt,i,i,i,-50.4,i
